Measured values taken from ChEMBL document CHEMBL4028810, “Synthesis and biological evaluation of novel chalcone derivatives as a new class of microtubule destabilizing agents” (Eur J Med Chem, 2017).
Activity calls are given as the source filed them. The rule behind the calls is not given here.

Tests used:
NCI-H460 [1] = assay: Cytotoxicity against human NCI-H460 cells after 48 hrs by MTT assay; type: functional, cell-based; conditions: NCI-H460, 48 h
Method in brief: (§1)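 Log-phase cells were seeded at about 1 × 10⁵ cells/mL in 96-well plates and allowed to settle 12 h at 37 °C in 5% CO₂. Compounds were added at five concentrations for 48 h. Absorbance was read at dual wavelength 570/630 nm. Survival was expressed as a percentage of control, and IC50 was calculated by the Bliss method (n = 5). Each test was run in triplicate.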

HepG2 = assay: Cytotoxicity against human HepG2 cells after 48 hrs by MTT assay; type: functional, cell-based; conditions: HepG2, 48 h; method in brief: as §1
T-24 = assay: Cytotoxicity against human T24 cells after 48 hrs by MTT assay; type: functional, cell-based; conditions: T-24, 48 h; method in brief: as §1
L02 = assay: Cytotoxicity against human HL7702 cells after 48 hrs by MTT assay; type: cell-based; conditions: L02, 48 h; method in brief: as §1
[2] = Resistant factor, ratio of IC50 for human A549/TR cells to IC50 for human A549 cells; type: functional
Method in brief: (§2)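 The resistance index is IC50 on the paclitaxel-resistant line divided by IC50 on the parental sensitive line (A549 or HeLa). Both IC50 values come from the 48 h, five-concentration growth assay with 570/630 nm absorbance read-out and Bliss-method calculation.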

HeLa = assay: Resistant factor, ratio of IC50 for human HeLa/TR cells to IC50 for human HeLa cells; type: functional; method in brief: as §2
A549 = assay: Cytotoxicity against human A549 cells after 48 hrs by MTT assay; type: functional, cell-based; conditions: A549, 48 h; method in brief: as §1
A549/TR = assay: Cytotoxicity against human A549/TR cells after 48 hrs by MTT assay; type: functional, cell-based; method in brief: as §1
[3] = Cytotoxicity against human HeLa/TR cells after 48 hrs by MTT assay; type: functional, cell-based; method in brief: as §1
Sus scrofa = organism: Sus scrofa; assay: Inhibition of porcine brain tubulin polymerization at 15 uM measured at 1 min interval for 40 mins by spectrophotometric method
Method in brief: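 Purified brain tubulin, final 3.0 mg/mL, was added to start the reaction in 80 mM PIPES pH 6.9, 2.0 mM MgCl₂, 0.5 mM EGTA, 1 mM GTP and 10.2% glycerol, with the other components prewarmed to 37 °C. Compounds were tested at 10 or 15 µM. Polymerization at 37 °C was followed as absorbance at 340 nm over 40 min.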

NCI-H460 [4] = assay: Induction of apoptosis in human NCI-H460 cells assessed as early apoptotic cells at 5 uM after 24 hrs by Annexin V-FITC/propidium iodide staining based flow cytometric method (reference value: 1.55%); type: functional
NCI-H460 [5] = assay: Induction of apoptosis in human NCI-H460 cells assessed as early apoptotic cells at 10 uM after 24 hrs by Annexin V-FITC/propidium iodide staining based flow cytometric method (reference value: 1.55%); type: functional
NCI-H460 [6] = assay: Induction of apoptosis in human NCI-H460 cells assessed as late apoptotic cells at 10 uM after 24 hrs by Annexin V-FITC/propidium iodide staining based flow cytometric method (reference value: 0.839%); type: functional
NCI-H460 [7] = assay: Induction of apoptosis in human NCI-H460 cells assessed as necrotic cells at 10 uM after 24 hrs by Annexin V-FITC/propidium iodide staining based flow cytometric method (reference value: 1.84%); type: functional
NCI-H460 [8] = assay: Induction of apoptosis in human NCI-H460 cells after 24 hrs by Annexin V-FITC/propidium iodide staining based flow cytometric method; type: functional, cell-based
NCI-H460 [9] = assay: Induction of apoptosis in human NCI-H460 cells assessed as appearance of hyper-condensed nuclei after 24 hrs by Hoechst 33258 staining based fluorescence assay; type: functional, cell-based
Method in brief: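 NCI-H460 cells were treated 24 h at 5 or 10 µM, with untreated cells as control. Nuclei were stained with Hoechst 33258 and inspected by fluorescence for chromatin condensation.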

NCI-H460 [10] = assay: Cell cycle arrest in human NCI-H460 cells assessed as accumulation at G1-phase at 5 uM after 48 hrs by propidium iodide staining based flow cytometric method (reference value: 75.84%); type: functional
NCI-H460 [11] = assay: Cell cycle arrest in human NCI-H460 cells assessed as accumulation at G2-phase at 5 uM after 48 hrs by propidium iodide staining based flow cytometric method (reference value: 2.37%); type: functional
NCI-H460 [12] = assay: Cell cycle arrest in human NCI-H460 cells assessed as accumulation at G1-phase at 10 uM after 48 hrs by propidium iodide staining based flow cytometric method (reference value: 75.84%); type: functional
NCI-H460 [13] = assay: Cell cycle arrest in human NCI-H460 cells assessed as accumulation at G2-phase at 10 uM after 48 hrs by propidium iodide staining based flow cytometric method (reference value: 2.37%); type: functional
NCI-H460 [14] = assay: Cell cycle arrest in human NCI-H460 cells assessed as accumulation at S-phase at 10 uM after 48 hrs by propidium iodide staining based flow cytometric method (reference value: 21.79%); type: functional
NCI-H460 [15] = assay: Induction of apoptosis in human NCI-H460 cells assessed as increase in ROS generation after 24 hrs by DCFH-DA staining based flow cytometric method; type: functional, cell-based
Method in brief: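 NCI-H460 cells in six-well plates were treated 24 h at 5 or 10 µM, with untreated cells as control. Cells were pelleted at 2000 rpm, washed twice in ice-cold PBS and resuspended in 10 µM DCFH-DA in cell-free medium for 20 min at 37 °C in the dark. After two more PBS washes, fluorescence was read by flow cytometry.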

NCI-H460 [16] = assay: Disruption of mitochondrial membrane potential in human NCI-H460 cells assessed as collapse of mitochondrial membrane potential at 10 uM after 24 hrs by JC-1 staining based flow cytometric method (reference value: 1.98%); type: functional
Method in brief: (§3)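 NCI-H460 cells were treated 24 h at 5 or 10 µM, with untreated cells as control. The medium was replaced, and the JC-1 probe was added 20 min later. Cells were then pelleted at 2000 rpm, washed twice in ice-cold PBS and analysed by flow cytometry with excitation at 488 nm and emission at 530 and 590 nm.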

NCI-H460 [17] = assay: Disruption of mitochondrial membrane potential in human NCI-H460 cells after 24 hrs by JC-1 staining based flow cytometric method; type: functional, cell-based; method in brief: as §3
NCI-H460 [18] = assay: Induction of apoptosis in human NCI-H460 cells assessed as increase in cytochrome c release from mitochondria to cytosol after 48 hrs by Western blot method; type: functional, cell-based
Method in brief: (§4)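 NCI-H460 cells were treated 48 h at various concentrations. Cells were washed in ice-cold PBS and lysed on ice for 20 min, and lysates were spun at 20000 g and 4 °C for 5 min. Protein was quantified by BCA, and equal amounts were run on 12% SDS-PAGE and transferred to PVDF. Membranes were blocked in 5% milk/TBST, probed overnight at 4 °C with primary antibodies (β-actin as reference), then with peroxidase secondary for 2 h. Bands were detected by chemiluminescence.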

NCI-H460 [19] = assay: Induction of apoptosis in human NCI-H460 cells assessed as increase in cleaved caspase-9 expression at 5 to 10 uM after 48 hrs by Western blot method; type: functional, cell-based; method in brief: as §4
NCI-H460 [20] = assay: Induction of apoptosis in human NCI-H460 cells assessed as increase in cleaved caspase-3 expression at 5 to 10 uM after 48 hrs by Western blot method; type: functional, cell-based; method in brief: as §4
NCI-H460 [21] = assay: Induction of apoptosis in human NCI-H460 cells assessed as down regulation of Bcl2 expression after 48 hrs by Western blot method; type: functional, cell-based; method in brief: as §4

In the case of `COc1ccc(/C=C/C(=O)c2cc(OC)c(OC)c(OC)c2)cc1OCC(=O)Nc1ccccc1Cl`, the IC50 (NCI-H460 [1]) is reported as 3.75 µM, the IC50 (HepG2) is reported as 4.06 µM and the IC50 (T-24) is reported as 5.8 µM. For the same molecule, the IC50 (L02) was greater than 50 µM, the “Ratio IC50” value [2] was 1.2 and the “Ratio IC50” value (HeLa) was 1.31. For the same molecule, the IC50 (A549) was 5.21 µM, the IC50 (A549/TR) was 6.25 µM and the IC50 [3] was 5.95 µM. For the same molecule, the inhibition (Sus scrofa) was “Active”, the Activity (NCI-H460 [4]) was 11.9% and the Activity (NCI-H460 [5]) was 23.7%. For the same molecule, the Activity (NCI-H460 [6]) was 42.7%, the Activity (NCI-H460 [7]) was 10.9% and the Activity (NCI-H460 [8]) was “Dose-dependent effect”. The Activity (NCI-H460 [9]) was “Dose-dependent effect”, the Activity (NCI-H460 [10]) was 59.12% and the Activity (NCI-H460 [11]) was 11.88%. The Activity (NCI-H460 [12]) was 1.95%, the Activity (NCI-H460 [13]) was 72.4% and the Activity (NCI-H460 [14]) was 20.81%. The Activity (NCI-H460 [15]) was “Dose-dependent effect”, the Activity (NCI-H460 [16]) was 4.86% and the Activity (NCI-H460 [17]) was “Dose-dependent effect”. The Activity (NCI-H460 [18]) was “Dose-dependent effect”, the Activity (NCI-H460 [19]) was “Active” and the Activity (NCI-H460 [20]) was “Active”. The Activity (NCI-H460 [21]) was “Dose-dependent effect”.
